We go through ten molecules from ChEMBL document CHEMBL4346727, “Synthesis and pharmacological evaluation of novel N-Mannich bases derived from 5,5-diphenyl and 5,5-di(propan-2-yl)imidazolidine-2,4-dione core” (Bioorg Med Chem Lett, 2019).

Series [1] has as its system Mus musculus. Kind of series: Anticonvulsant activity in CD1 mouse assessed as protection against subcutaneous pentylenetetrazole-induced seizures at 300 mg/kg, ip and measured after 0.5 hrs. It counts as functional, organism-based. The gist of the method: (§1)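 Mice were screened after intraperitoneal doses of 30, 100 and 300 mg/kg in the maximal electroshock and subcutaneous pentylenetetrazole tests, examined at 0.5 and 4 h. The value recorded is the minimum dose showing activity. No activity up to 300 mg/kg is scored as absent.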

A short description of series [2]: Neurotoxicity in Sprague-Dawley rat at 30 mg/kg, po measured after 4 hr by rotarod test. It is filed as toxicity, organism-based. The following applies: in vivo. The gist of the method:
(§2)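 Rats given one oral dose of 30 mg/kg and tested on the rotarod at 0.25, 0.5, 1, 2, 4 and 6 h.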

The test system of series [3] is Mus musculus. The series is described as follows: Anticonvulsant activity in ip dosed CD1 mouse assessed as protection against 50 mA current-induced seizure and measured after 0.5 hrs by maximal electroshock seizure test. It counts as functional. Particulars: read-out: MED. A digest of the protocol: as §1
(In general: The maximal electroshock test induces tonic seizures with an electrical stimulus.)

The nature of series [4]: Neurotoxicity in Sprague-Dawley rat at 30 mg/kg, po measured after 1 hr by rotarod test. It counts as toxicity, organism-based. The following applies: in vivo. The gist of the method: as §2
(Falling from the rotarod earlier than controls is read as motor impairment.)

A short description of series [5]: Neurotoxicity in Sprague-Dawley rat at 30 mg/kg, po measured after 15 mins by rotarod test. It is filed as toxicity, organism-based. Particulars: in vivo, 0.25 h. The gist of the method: as §2
Series [6] has as its system Mus musculus. Kind of series: Anticonvulsant activity in CD1 mouse assessed as protection against subcutaneous pentylenetetrazole-induced seizures at 300 mg/kg, ip and measured after 4 hrs. It is filed as functional, organism-based. A digest of the protocol: as §1
Series [7] is described as follows: Neurotoxicity in Sprague-Dawley rat at 30 mg/kg, po measured after 2 hr by rotarod test. It is filed as toxicity, organism-based. The following applies: in vivo. A digest of the protocol: as §2
Series [8] can be described thus: Neurotoxicity in CD1 mouse at 300 mg/kg, ip and measured after 0.5 hrs by rotarod test. It counts as toxicity, organism-based. The following applies: in vivo. A digest of the protocol: (§3)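 Mice dosed intraperitoneally at 30, 100 and 300 mg/kg, then tested on the rotarod at 0.5 h and 4 h. The value recorded is the minimum dose at which neurotoxicity appeared. A dash means no neurotoxicity at the top dose of 300 mg/kg.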

Series [9] concerns Mus musculus. Kind of series: Anticonvulsant activity in ip dosed CD1 mouse assessed as protection against 50 mA current-induced seizure and measured after 4 hrs by maximal electroshock seizure test. It counts as functional. Particulars: read-out: MED. The gist of the method: as §1
A short description of series [10]: Neurotoxicity in CD1 mouse at 300 mg/kg, ip and measured after 4 hrs hrs by rotarod test. It counts as toxicity, organism-based. The following applies: in vivo. A digest of the protocol: as §3
Series [11] is described as follows: Neurotoxicity in Sprague-Dawley rat at 30 mg/kg, po measured after 30 mins by rotarod test. Particulars: in vivo, 0.5 h. It counts as toxicity, organism-based. A digest of the protocol: as §2
Series [12] deals with Rattus norvegicus. The series is described as follows: Anticonvulsant activity in Sprague-Dawley rat assessed as protection against 150 mA current-induced seizure at 30 mg/kg, po measured after 30 mins by maximal electroshock seizure test. It counts as functional, organism-based. A digest of the protocol: (§4)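 Rats received 30 mg/kg orally and were given maximal electroshock at 0.25, 0.5, 1, 2, 4 and 6 h. Read-out is the number of rats protected out of four.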

The test system of series [13] is Mus musculus. The series is described as follows: Anticonvulsant activity in CD1 mouse assessed as protection against 50 mA current-induced seizure at 300 mg/kg, ip and measured after 0.5 hrs by maximal electroshock seizure test. It counts as functional, organism-based. The gist of the method: as §1
A short description of series [14]: Neurotoxicity in ip dosed CD1 mouse and measured after 0.5 hrs by rotarod test. It is filed as toxicity, organism-based. Particulars: in vivo. The gist of the method:
as §3

A short description of series [15]: Neurotoxicity in ip dosed CD1 mouse and measured after 4 hrs by rotarod test. It is filed as toxicity, organism-based. The following applies: in vivo. The gist of the method: as §3
Series [16] relates to Rattus norvegicus. The series is described as follows: Anticonvulsant activity in Sprague-Dawley rat assessed as protection against 150 mA current-induced seizure at 30 mg/kg, po measured after 15 mins by maximal electroshock seizure test. It counts as functional, organism-based. A digest of the protocol:
as §4

Series [17] in a line: Neurotoxicity in CD1 mouse at 100 mg/kg, ip measured after 15 mins by rotarod test. The following applies: in vivo, 0.25 h.
For series [18], the system named is Mus musculus. The series is described as follows: Anticonvulsant activity in CD1 mouse assessed as protection against 32 mA current-induced seizure at 100 mg/kg, ip measured after 2 hrs by 6 Hz psychomotor seizure test.
Series [19] can be described thus: Neurotoxicity in CD1 mouse at 100 mg/kg, ip measured after 1 hr by rotarod test. Particulars: in vivo.
Series [20] is described as follows: Neurotoxicity in CD1 mouse at 100 mg/kg, ip measured after 30 mins by rotarod test. Particulars: in vivo, 0.5 h.
Series [21] in a line: Neurotoxicity in CD1 mouse at 100 mg/kg, ip measured after 4 hrs by rotarod test. Particulars: in vivo.
The nature of series [22]: Neurotoxicity in CD1 mouse at 100 mg/kg, ip measured after 2 hrs by rotarod test. The following applies: in vivo.
For series [23], the system named is Rattus norvegicus. The series is described as follows: Anticonvulsant activity in Sprague-Dawley rat assessed as protection against 150 mA current-induced seizure at 30 mg/kg, po measured after 2 hrs by maximal electroshock seizure test. It counts as functional, organism-based. The gist of the method: as §4
Series [24] relates to Rattus norvegicus. Kind of series: Anticonvulsant activity in Sprague-Dawley rat assessed as protection against 150 mA current-induced seizure at 30 mg/kg, po measured after 1 hr by maximal electroshock seizure test. It is filed as functional, organism-based. A digest of the protocol:
as §4

In series [25] the test system is Mus musculus. Kind of series: Anticonvulsant activity in CD1 mouse assessed as protection against 32 mA current-induced seizure at 100 mg/kg, ip measured after 15 mins by 6 Hz psychomotor seizure test.
For series [26], the system named is Mus musculus. Kind of series: Anticonvulsant activity in CD1 mouse assessed as protection against 50 mA current-induced seizure at 300 mg/kg, ip and measured after 4 hrs by maximal electroshock seizure test. It is filed as functional, organism-based. The gist of the method:
as §1

Structures are written as SMILES. Activity calls are given as the source filed them. Unless noted, the rule behind the calls is not given here.

In the case of `O=C1NC(c2ccccc2)(c2ccccc2)C(=O)N1CN1CCN(c2ccccc2)CC1`, the MED entry in [1] is “inactive”. Further, the Activity result in series [2], in series [4], in series [5], in series [7], in series [8] and in [10] was “Non-Toxic” throughout. Besides, the Activity result in [11] was “Non-Toxic”. Moreover, the minimal effective dose in series [3] is 300 mg/kg; in series [9], 100 mg/kg. The result in [6] was inactive.
Take `O=C1NC(c2ccccc2)(c2ccccc2)C(=O)N1CN1CCN(c2cccc(Cl)c2)CC1`: in series [1], the MED entry was “inactive”. The Activity entry in series [2], in series [4], in series [5], in series [7], in series [8] and in series [10] was “Non-Toxic” throughout. The Activity result in [11] is on record as “Non-Toxic”. For the same molecule, the result in series [6], in [12] and in series [13] was inactive. Moreover, in series [9], the minimal effective dose turned out to be 100 mg/kg.
Take `CC(C)C1(C(C)C)NC(=O)N(CN2CCN(c3ccc(F)cc3)CC2)C1=O`: the MED result in series [1] was “inactive”. Also, the result in [6] and in [13] was inactive. For the same molecule, the minimal effective dose in series [9] was 100 mg/kg. Besides, the minimal neurotoxic dose in [14] was found to be 300 mg/kg. The same molecule yielded an MTC in series [15] of 300 mg/kg.
For `O=C1NC(c2ccccc2)(c2ccccc2)C(=O)N1CN1CCN(c2ccccc2F)CC1`, in [1], the MED entry was “inactive”. Moreover, the outcome in [16], in series [6] and in series [13] was inactive. In addition, the Activity result in series [2], in series [17], in [4], in series [5], in [7] and in series [19] was “Non-Toxic” in each case. Also, the Activity entry in [20], in [8], in series [10], in series [11], in series [21] and in series [22] was “Non-Toxic” each time. The result in [18] was Active. In addition, in series [9], the minimal effective dose came out at 30 mg/kg.
As for `O=C1NC(c2ccccc2)(c2ccccc2)C(=O)N1CN1CCN(Cc2ccccc2)CC1`, in [1], the MED entry is “inactive”. In addition, the Activity result in series [2], in series [4], in [5], in series [7], in series [8] and in series [10] was “Non-Toxic” each time. Also, in series [11], the Activity entry is on record as “Non-Toxic”. Moreover, the minimal effective dose in series [3] came to 300 mg/kg; in [9] it was 100 mg/kg. Besides, the outcome in series [23], in series [6] and in series [24] was inactive.
As to `CC(C)C1(C(C)C)NC(=O)N(CN2CCN(c3cccc(C(F)(F)F)c3)CC2)C1=O`, the MED entry in series [1] is “inactive”. Besides, the outcome in series [16], in [6], in series [13] and in [25] was inactive. Also, the Activity result in series [2], in series [17], in [4], in series [5], in [7] and in series [19] was “Non-Toxic” throughout. In addition, the Activity entry in [20], in series [8], in series [10], in series [11], in series [21] and in [22] was “Non-Toxic” in each case. Also, in [9], the minimal effective dose came to 100 mg/kg.
Regarding `CC(C)C1(C(C)C)NC(=O)N(CN2CCN(C)CC2)C1=O`, the MED entry in [1] is “inactive”. The minimal effective dose in series [3] came out at 300 mg/kg. Also, the result in [6] and in [26] was inactive. Moreover, in [10], the Activity entry was “Non-Toxic”. Also, in series [14], the minimal neurotoxic dose turned out to be 300 mg/kg.
Take `CC(C)C1(C(C)C)NC(=O)N(CN2CCN(c3cccc(Cl)c3)CC2)C1=O`: the MED result in series [1] is “inactive”. Moreover, the result in [16], in series [6], in [12] and in series [24] was inactive. In addition, the Activity entry in series [2], in [4], in series [5], in [7], in series [8] and in series [10] was “Non-Toxic” in each case. The Activity result in series [11] is given as “Non-Toxic”. Also, the minimal effective dose in series [3] and in [9] was 100 mg/kg each time.
Turning to `CC(C)C1(C(C)C)NC(=O)N(CN2CCN(Cc3ccccc3)CC2)C1=O`, the MED result in [1] was “inactive”. Further, the outcome in series [6], in series [13] and in series [26] was inactive. The Activity entry in [10] is “Non-Toxic”. Moreover, the minimal neurotoxic dose in series [14] came out at 300 mg/kg.
As for `O=C1NC(c2ccccc2)(c2ccccc2)C(=O)N1CN1CCN(c2ccc(F)cc2)CC1`, in series [1], the MED entry was “inactive”. Besides, the result in series [16], in series [23], in [6], in [13] and in series [24] was inactive. Also, the Activity result in series [2], in series [4], in series [5], in series [7], in series [8] and in series [10] was “Non-Toxic” in each case. Further, the Activity result in series [11] was “Non-Toxic”. Further, the minimal effective dose in [9] is 100 mg/kg.
